pIC50, pKi: −log10 of the molar value. Calls of active or inactive are those of the source. The calls are words filed in the database; no cut-off is given here.
Key:
[1] = molecular target: T1, Histamine H3 receptor (Homo sapiens, UniProt Q9Y5N1); assay: Displacement of [3H]-(R)-alpha-methylhistamine from human H3 receptor expressed in HEK293T cells after 120 mins by scintillation counting; assay type: cell-based, HEK-293T
[2] = molecular target: Histamine H3 receptor (Rattus norvegicus, UniProt Q9QYN8); assay: Displacement of [3H]-(R)-alpha-methylhistamine from rat H3 receptor expressed in HEK293T cells after 120 mins by scintillation counting; assay type: cell-based, HEK-293T
[3] = molecular target: Voltage-gated inwardly rectifying potassium channel KCNH2 (Homo sapiens, UniProt Q12809); assay: Inhibition of human ERG by IonWorks assay
[4] = molecular target: hERG (KCNH2) (Homo sapiens, UniProt Q12809); assay: Inhibition of human ERG at 10 uM by IonWorks assay
[5] = molecular target: Sodium-dependent serotonin transporter (Homo sapiens, UniProt P31645); assay: Binding affinity to 5-HT transporter
[6] = molecular target: D(2) dopamine receptor (Homo sapiens, UniProt P14416); assay: Binding affinity to D2 receptor
[7] = molecular target: 5-hydroxytryptamine receptor 2B (Homo sapiens, UniProt P41595); assay: Binding affinity to 5-HT2B receptor
[8] = molecular target: T2, 5-hydroxytryptamine receptor 1A (Homo sapiens, UniProt P08908); assay: Binding affinity to 5-HT1A receptor
T2 sequence (P08908 whole entry): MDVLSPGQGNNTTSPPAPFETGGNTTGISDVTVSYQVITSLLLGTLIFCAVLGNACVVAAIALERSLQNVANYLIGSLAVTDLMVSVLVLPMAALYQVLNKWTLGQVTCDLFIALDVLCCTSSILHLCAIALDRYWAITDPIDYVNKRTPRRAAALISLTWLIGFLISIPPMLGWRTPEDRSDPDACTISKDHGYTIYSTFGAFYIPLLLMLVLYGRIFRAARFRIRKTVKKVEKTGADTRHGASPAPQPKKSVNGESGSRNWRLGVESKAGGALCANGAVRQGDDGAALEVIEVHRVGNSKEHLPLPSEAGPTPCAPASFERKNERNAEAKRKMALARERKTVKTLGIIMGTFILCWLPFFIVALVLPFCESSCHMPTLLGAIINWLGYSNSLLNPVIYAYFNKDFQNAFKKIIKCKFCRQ

[9] = molecular target: Histamine H2 receptor (Homo sapiens, UniProt P25021); assay: Binding affinity to H2 receptor
[10] = molecular target: 5-hydroxytryptamine receptor 6 (Homo sapiens, UniProt P50406); assay: Binding affinity to 5-HT6 receptor
[11] = molecular target: Sodium-dependent dopamine transporter (Homo sapiens, UniProt Q01959); assay: Binding affinity to DAT
[12] = molecular target: Histamine H1 receptor (Homo sapiens, UniProt P35367); assay: Binding affinity to H1 receptor
[13] = molecular target: T3, Alpha-2A adrenergic receptor (Homo sapiens, UniProt P08913); assay: Binding affinity to alpha-2A receptor
T3 sequence (P08913 whole entry): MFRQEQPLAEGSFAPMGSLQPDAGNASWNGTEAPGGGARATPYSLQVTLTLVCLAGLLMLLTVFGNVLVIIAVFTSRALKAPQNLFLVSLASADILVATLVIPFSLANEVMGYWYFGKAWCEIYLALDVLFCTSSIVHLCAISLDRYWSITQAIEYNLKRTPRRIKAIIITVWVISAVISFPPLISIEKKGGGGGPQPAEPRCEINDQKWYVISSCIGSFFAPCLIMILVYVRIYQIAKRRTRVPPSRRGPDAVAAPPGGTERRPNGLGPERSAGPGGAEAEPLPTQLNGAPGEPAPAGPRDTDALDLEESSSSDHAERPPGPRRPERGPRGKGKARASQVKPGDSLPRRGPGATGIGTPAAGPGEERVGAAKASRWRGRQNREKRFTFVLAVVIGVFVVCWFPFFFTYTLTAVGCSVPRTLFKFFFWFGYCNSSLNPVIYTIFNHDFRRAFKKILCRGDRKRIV

[14] = test system: Rattus norvegicus; assay: Inhibition of (R)-alpha-methylhistamine-induced water consumption in rat dispogenia model at 3 to 10 mg/kg, ip administered 30 mins prior (R)-alpha-methylhistamine challenge measured over 1 hr; assay type: functional, organism-based
Method in brief: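 Rat dipsogenia model: test article was given ip at 3 or 10 mg/kg 30 min before the H3 agonist (R)-α-methylhistamine. Water consumed during the 1 h after agonist dosing was recorded and compared with vehicle and agonist-alone groups (p < 0.05).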

[15] = molecular target: T1, Histamine H3 receptor; assay: Inverse agonist activity at human H3 receptor expressed in HEK293T cells assessed as inhibition of {35S]GTPgamma binding relative to basal level; assay type: cell-based; conditions: HEK-293T, concentration not given here
Method in brief: (§1)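 Basal [35S]GTPγS binding was measured in membranes from HEK cells expressing human H3 receptor, across a range of concentrations. EC50 and maximal inhibition relative to basal binding were derived.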

[16] = molecular target: T1, Histamine H3 receptor; assay: Inverse agonist activity at human H3 receptor expressed in HEK293T cells assessed as inhibition of {35S]GTPgamma binding; assay type: cell-based; conditions: HEK-293T; method in brief: as §1

Sequence of Histamine H3 receptor (Rattus norvegicus, UniProt Q9QYN8) (Q9QYN8 whole entry): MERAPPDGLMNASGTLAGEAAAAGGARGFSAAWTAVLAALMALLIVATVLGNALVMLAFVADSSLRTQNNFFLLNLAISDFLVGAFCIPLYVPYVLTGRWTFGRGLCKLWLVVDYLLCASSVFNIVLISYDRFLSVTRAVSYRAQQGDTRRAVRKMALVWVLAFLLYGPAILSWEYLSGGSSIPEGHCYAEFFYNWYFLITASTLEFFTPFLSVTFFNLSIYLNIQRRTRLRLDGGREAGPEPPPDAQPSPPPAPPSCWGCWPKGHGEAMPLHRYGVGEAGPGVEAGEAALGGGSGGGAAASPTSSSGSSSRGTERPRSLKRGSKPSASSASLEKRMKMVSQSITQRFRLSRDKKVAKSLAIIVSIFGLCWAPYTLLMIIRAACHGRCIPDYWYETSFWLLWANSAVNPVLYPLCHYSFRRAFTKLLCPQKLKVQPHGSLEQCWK
Sequence of Voltage-gated inwardly rectifying potassium channel KCNH2 (Q12809 whole entry): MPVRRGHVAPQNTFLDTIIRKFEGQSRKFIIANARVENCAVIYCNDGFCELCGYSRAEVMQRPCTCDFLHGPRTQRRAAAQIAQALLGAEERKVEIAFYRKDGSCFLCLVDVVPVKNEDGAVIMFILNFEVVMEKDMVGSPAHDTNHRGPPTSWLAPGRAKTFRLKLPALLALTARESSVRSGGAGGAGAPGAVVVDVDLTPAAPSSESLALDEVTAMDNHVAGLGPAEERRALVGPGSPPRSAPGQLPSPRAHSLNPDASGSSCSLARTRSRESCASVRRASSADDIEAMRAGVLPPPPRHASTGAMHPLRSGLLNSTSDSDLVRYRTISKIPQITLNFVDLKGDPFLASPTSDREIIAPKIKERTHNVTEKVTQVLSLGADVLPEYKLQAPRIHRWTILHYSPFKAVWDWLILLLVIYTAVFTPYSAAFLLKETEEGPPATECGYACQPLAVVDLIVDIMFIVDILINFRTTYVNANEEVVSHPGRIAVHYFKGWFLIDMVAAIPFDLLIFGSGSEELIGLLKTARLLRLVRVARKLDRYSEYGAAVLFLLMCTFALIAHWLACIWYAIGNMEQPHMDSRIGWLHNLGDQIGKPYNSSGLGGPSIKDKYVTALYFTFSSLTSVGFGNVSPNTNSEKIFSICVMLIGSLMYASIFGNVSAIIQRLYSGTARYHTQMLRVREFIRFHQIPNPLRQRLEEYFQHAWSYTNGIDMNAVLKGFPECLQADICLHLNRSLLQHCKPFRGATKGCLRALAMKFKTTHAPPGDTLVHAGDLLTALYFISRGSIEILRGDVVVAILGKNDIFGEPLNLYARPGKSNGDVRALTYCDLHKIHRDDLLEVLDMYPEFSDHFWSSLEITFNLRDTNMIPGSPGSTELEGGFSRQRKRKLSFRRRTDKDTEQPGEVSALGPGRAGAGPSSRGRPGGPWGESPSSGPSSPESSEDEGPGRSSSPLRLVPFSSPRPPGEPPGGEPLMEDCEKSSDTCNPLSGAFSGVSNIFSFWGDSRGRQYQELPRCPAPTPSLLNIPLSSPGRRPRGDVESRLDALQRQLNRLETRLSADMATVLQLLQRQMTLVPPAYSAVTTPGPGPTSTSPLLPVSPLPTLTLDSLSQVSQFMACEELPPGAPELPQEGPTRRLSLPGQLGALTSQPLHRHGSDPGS
Sequence of hERG (KCNH2) (Q12809 whole entry): as above
T1 sequence (Q9Y5N1 whole entry): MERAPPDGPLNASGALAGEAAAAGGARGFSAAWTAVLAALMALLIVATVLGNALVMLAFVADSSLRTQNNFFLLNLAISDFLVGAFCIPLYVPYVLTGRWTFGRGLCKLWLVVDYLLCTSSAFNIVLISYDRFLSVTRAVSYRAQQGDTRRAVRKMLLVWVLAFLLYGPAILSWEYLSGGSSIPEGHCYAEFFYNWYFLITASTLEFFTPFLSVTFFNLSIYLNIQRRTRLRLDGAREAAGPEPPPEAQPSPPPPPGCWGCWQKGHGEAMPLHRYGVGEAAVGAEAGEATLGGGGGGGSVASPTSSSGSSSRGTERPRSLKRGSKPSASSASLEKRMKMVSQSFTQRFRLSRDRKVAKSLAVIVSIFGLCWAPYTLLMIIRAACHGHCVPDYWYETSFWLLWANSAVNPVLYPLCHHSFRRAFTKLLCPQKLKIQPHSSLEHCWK
Sequence of 5-hydroxytryptamine receptor 6 (P50406 whole entry): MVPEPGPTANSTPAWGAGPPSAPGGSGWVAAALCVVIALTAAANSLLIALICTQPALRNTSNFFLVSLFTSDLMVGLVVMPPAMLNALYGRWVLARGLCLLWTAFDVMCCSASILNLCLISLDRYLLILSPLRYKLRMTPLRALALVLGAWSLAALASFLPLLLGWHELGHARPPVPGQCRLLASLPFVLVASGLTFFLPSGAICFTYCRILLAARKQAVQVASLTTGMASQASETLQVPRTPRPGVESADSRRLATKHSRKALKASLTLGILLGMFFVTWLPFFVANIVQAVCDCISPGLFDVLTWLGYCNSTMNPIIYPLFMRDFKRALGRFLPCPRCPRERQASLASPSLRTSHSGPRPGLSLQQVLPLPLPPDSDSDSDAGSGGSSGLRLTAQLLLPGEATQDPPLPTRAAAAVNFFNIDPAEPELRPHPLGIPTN
Sequence of Sodium-dependent serotonin transporter (P31645 whole entry): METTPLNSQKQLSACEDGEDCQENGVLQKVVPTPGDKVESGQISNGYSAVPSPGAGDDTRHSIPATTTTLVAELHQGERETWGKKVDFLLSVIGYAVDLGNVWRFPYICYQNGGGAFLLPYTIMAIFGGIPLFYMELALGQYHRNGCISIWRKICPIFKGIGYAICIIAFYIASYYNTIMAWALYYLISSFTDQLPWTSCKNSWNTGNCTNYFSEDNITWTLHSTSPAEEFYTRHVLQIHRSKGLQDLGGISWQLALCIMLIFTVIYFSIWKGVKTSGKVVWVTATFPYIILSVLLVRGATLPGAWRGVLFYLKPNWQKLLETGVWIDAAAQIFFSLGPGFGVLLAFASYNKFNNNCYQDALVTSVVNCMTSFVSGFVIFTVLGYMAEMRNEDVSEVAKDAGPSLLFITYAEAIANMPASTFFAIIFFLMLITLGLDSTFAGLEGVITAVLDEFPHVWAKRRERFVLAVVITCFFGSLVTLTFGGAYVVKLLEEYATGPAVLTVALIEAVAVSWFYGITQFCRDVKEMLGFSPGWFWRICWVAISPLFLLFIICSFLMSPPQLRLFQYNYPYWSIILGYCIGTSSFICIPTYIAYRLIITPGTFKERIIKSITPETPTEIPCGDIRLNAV
Sequence of Histamine H2 receptor (P25021 whole entry): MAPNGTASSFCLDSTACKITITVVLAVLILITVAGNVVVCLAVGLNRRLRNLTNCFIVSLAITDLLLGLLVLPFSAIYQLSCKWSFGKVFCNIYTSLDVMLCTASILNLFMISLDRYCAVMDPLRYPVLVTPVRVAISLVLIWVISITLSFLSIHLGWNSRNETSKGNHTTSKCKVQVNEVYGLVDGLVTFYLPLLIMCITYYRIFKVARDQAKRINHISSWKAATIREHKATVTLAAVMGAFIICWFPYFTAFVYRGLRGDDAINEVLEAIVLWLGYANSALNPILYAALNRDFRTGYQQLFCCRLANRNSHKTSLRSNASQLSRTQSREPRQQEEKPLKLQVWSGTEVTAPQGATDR

O=C1c2ccc(-c3ccc(F)c(F)c3)cc2CCN1CCN1CCCC1
pKi [1]: 8.11 | pKi [2]: 7.09

O=C(NC1CCC1)c1ccc(-c2ccc3c(c2)CCN(CCN2CCCC2)C3=O)cc1
pIC50 [3]: 5.60 | pKi [1]: 8.68

O=C1c2ccc(-c3ccccc3F)cc2CCN1CCN1CCCC1
pKi [1]: 7.85 | pKi [2]: 6.76

O=C1c2ccc(-c3cccc(OC(F)(F)F)c3)cc2CCN1CCN1CCCC1
pKi [1]: 7.55 | pKi [2]: 6.56

N#Cc1ccc(-c2ccc3c(c2)CCN(CCCN2CCCCC2)C3=O)cc1
pKi [1]: 7.74 | pKi [2]: 6.82

C[C@@H]1CCCN1CCN1CCc2ccc(-c3ccc(C#N)cc3)cc2C1=O
inhibition at 10 µM [4]: 98% | pKi [1]: 8.62

CC(C)NC(=O)c1ccc(-c2ccc3c(c2)CCN(CCN2CCCC2)C3=O)cc1
pKi [1]: 8.72

C[C@@H]1CCCN1CCN1CCc2cc(Oc3ccc(C#N)cn3)ccc2C1=O
inhibition at 10 µM [4]: 89% | pKi [1]: 8.92

O=C(c1ccc(-c2ccc3c(c2)CCN(CCN2CCCC2)C3=O)cc1)N1CCCC1
pKi [1]: 8.62

O=C1c2ccc(-c3ccc(F)cc3)cc2CCN1CCN1CCCCC1
pKi [1]: 8.11

C[C@@H]1CCCN1CCN1Cc2cc(-c3ccc(C#N)cc3)ccc2C1=O
inhibition at 10 µM [4]: 98% | pKi [1]: 7.62

NC(=O)c1ccc(-c2ccc3c(c2)CCN(CCN2CCCC2)C3=O)cc1
inhibition at 10 µM [4]: 14% | pKi [1]: 8.22

O=C1c2ccc(-c3cccc(F)c3)cc2CCN1CCN1CCCC1
pKi [1]: 7.94 | pKi [2]: 6.79

C[C@@H]1CCCN1CCN1CCc2cc(Oc3ccc(C#N)cc3)ccc2C1=O
inhibition at 10 µM [4]: 95% | pKi [1]: 9.22

C[C@H]1CCCN1C(=O)c1ccc(-c2ccc3c(c2)CCN(CCN2CCCC2)C3=O)cc1
pIC50 [3]: 4.92 | pKi [1]: 8.77 | pKi [5]: 6.41 | pKi [6]: < 5.00 | pKi [7]: < 5.00 | pKi [8]: 5.04 | pKi [9]: < 5.00 | pKi [10]: < 5.00 | pKi [11]: < 5.00 | pKi [12]: 5.15 | pKi [13]: < 5.52

O=C1c2ccc(-c3cc(F)cc(F)c3)cc2CCN1CCN1CCCC1
pKi [1]: 8.05 | pKi [2]: 6.84

CN(C)C(=O)c1ccc(-c2ccc3c(c2)CCN(CCN2CCCC2)C3=O)cc1
inhibition [14]: Active | inhibition [15]: 65% | Activity [16]: Dose-dependent effect

O=C(c1ccc(-c2ccc3c(c2)CCN(CCN2CCCC2)C3=O)cc1Cl)N1CCCC1
pIC50 [3]: 5.03 | pKi [1]: 8.80

O=C(c1ccc(-c2ccc3c(c2)CCN(CCN2CCCC2)C3=O)cc1F)N1CCCC1
pIC50 [3]: 5.06 | pKi [1]: 8.89

O=C1c2ccc(-c3ccc(OC(F)(F)F)cc3)cc2CCN1CCN1CCCC1
pKi [1]: 7.83 | pKi [2]: 6.75

C[C@H]1CCCN1CCN1CCc2cc(-c3ccc(F)cc3)ccc2C1=O
pKi [1]: 7.90 | pKi [2]: 6.96

O=C1c2ccc(-c3ccccc3)cc2CCN1CCN1CCCC1
pKi [1]: 7.94 | pKi [2]: 6.84

C[C@@H]1CCCN1CCN1CCc2cc(-c3ccc(C#N)cc3)ccc2C1=O
pIC50 [3]: 6.85 | pKi [2]: 8.24

C[C@@H]1CCCN1CCN1CCc2cc(Oc3ccc(C#N)nc3)ccc2C1=O
inhibition at 10 µM [4]: 99% | pKi [1]: 9.52
